We go through 7 compounds from ChEMBL document CHEMBL1139794, “Anti-AIDS agents 66: syntheses and anti-HIV activity of phenolic and aza 3',4'-di-O-(-)-camphanoyl-(+)-cis-khellactone (DCK) derivatives” (Bioorg Med Chem, 2007).

Series [1] is described as follows: Metabolic stability in human liver microsomes assessed as half life at 1 uM. Format: ADME, Microsome. An outline of the steps:
(§1)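 Compound in 100 mM sodium phosphate, pH 7.4, with 0.1 mg/mL human liver microsomes and 5 mM MgCl2. Preincubated 10 min at 37 °C, then started with NADPH (15 mM stock). Run in duplicate, with NADPH-free controls. Sampled at 0–60 min and quenched in ice-cold acetonitrile with internal standard. Quantified by HPLC-UV; % remaining relative to 0 min gave t1/2, and scaled Clint in L/min/kg.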

A further series deals with Liver microsomes. The experiment in a line: Intrinsic clearance in human liver microsomes at 1 uM. Format: ADME, Microsome. An outline of the steps:
as §1

Series [2] concerns Human immunodeficiency virus 1. Kind of series: Antiviral activity against HIV1 3B replication in H9 cells. The conditions noted are these: Human immunodeficiency virus 1, 3B. Format: functional, organism-based.
A further series concerns H9. The experiment in a line: Reduction in cell viability of human H9 cells. Format: cell-based.
Series [3] is described as follows: Therapeutic index, ratio of IC50 for human H9 cells to EC50 for HIV1 3B. The conditions noted are these: read-out: Ratio IC50/EC50. Format: cell-based.

As for `Cc1c(O)c2ccc3c(c2oc1=O)[C@@H](OC(=O)C12CCC(C)(C(=O)O1)C2(C)C)[C@@H](OC(=O)C12CCC(C)(C(=O)O1)C2(C)C)C(C)(C)O3` (some centres undefined), the half-life (usually how long it takes for the measured level to halve) at 1 µM in series [1] was 3.5 min. The compound also registered a clearance with Liver microsomes of 2000 mL/min/kg. Further, in series [2], the concentration giving a half-maximal response (EC50) (in general, the concentration needed to bring the measured effect to its halfway point) was found to be 2.1 µM. Besides, the IC50 (commonly the midpoint of a concentration-inhibition curve) in the series on H9 was 31 µM. Moreover, the selectivity ratio in series [3] turned out to be 15.
As for `CC1(C)Oc2ccc3c(O)cc(=O)oc3c2[C@@H](OC(=O)C23CCC(C)(C(=O)O2)C3(C)C)[C@H]1OC(=O)C12CCC(C)(C(=O)O1)C2(C)C` (some centres undefined), the EC50 in series [2] was 15 µM. The IC50 in the series with H9 is above 40 µM. Also, the selectivity ratio in series [3] is above 3.
In the same order, the values of `Cc1cc2c(c3oc(=O)cc(O)c13)[C@@H](OC(=O)C13CCC(C)(C(=O)O1)C3(C)C)[C@@H](OC(=O)C13CCC(C)(C(=O)O1)C3(C)C)C(C)(C)O2` (some centres undefined) are 1.2 µM, 14 µM and 12.
In the case of `Cc1cc(=O)oc2c3c(c(O)cc12)OC(C)(C)[C@H](OC(=O)C12CCC(C)(C(=O)O1)C2(C)C)[C@@H]3OC(=O)C12CCC(C)(C(=O)O1)C2(C)C` (some centres undefined), the half-life at 1 µM in series [1] worked out at 3.1 min. Moreover, the clearance with Liver microsomes was found to be 2300 mL/min/kg. For the same compound, in series [2], the EC50 is 1.5 µM. In the series with H9, this compound had an IC50 above 38 µM. Also, in series [3], the selectivity ratio is above 25.
Taken in the same sequence, the figures for `Cc1cc(=O)oc2c3c(ccc12)NC(C)(C)[C@H](OC(=O)C12CCC(C)(C(=O)O1)C2(C)C)[C@@H]3OC(=O)C12CCC(C)(C(=O)O1)C2(C)C` (some centres undefined) were 9.6 min, 700 mL/min/kg, 0.77 µM, above 32 µM and above 42.
In the case of `Cc1cc(=O)oc2c3c(ccc12)OC(C)(C)[C@H](OC(=O)C12CCC(C)(C(=O)O1)C2(C)C)[C@@H]3OC(=O)C12CCC(C)(C(=O)O1)C2(C)C` (some centres undefined), the half-life at 1 µM in series [1] came to 3.4 min. The clearance in the series with Liver microsomes amounted to 2000 mL/min/kg. In addition, the EC50 in series [2] came out at 0.02 µM. The same compound had an IC50 in the series with H9 above 10 µM. In addition, the selectivity ratio in series [3] was above 500.
In series [2], `Cc1cn([C@H]2C[C@H](N=[N+]=[N-])[C@@H](CO)O2)c(=O)[nH]c1=O` [ZIDOVUDINE] gave an EC50 of 0.05 µM. The same compound returned an IC50 in the series with H9 of 1900 µM. Besides, the selectivity ratio in series [3] is 38000.
